Assay results from different studies.
Each line is one published result; the experiments were not run side by side.
MAPK15: Mitogen-activated protein kinase 15 (MAPK15, Homo sapiens, UniProt Q8TD08)
SMO: Protein smoothened (SMO, Homo sapiens, UniProt Q99835)

O=C(Nc1cccnn1)N1CCN([C@@H]2CCOc3cc(C(F)(F)F)ccc32)CC1  inhibition (Peroxisome proliferator-activated receptor gamma (PPARG, Homo sapiens, UniProt P37231); cell-free assay; 20 µM): 18%
Cc1nn(C)cc1-c1nc2c(N3CCN(Cc4ccc(Cl)cc4)CC3)c(Cl)cnc2[nH]1  remaining binding (MAPK15; binding, competition with immobilised ligand; 1 µM): 8.2%
CCN(CC)CCCC[C@H](NC(=O)[C@H](CC(C)C)NC(=O)[C@H](C)NC(=O)[C@H](Cc1ccccc1)NC(=O)c1ccc(C(C)(C)C)cc1)C(=O)N[C@@H](CO)C(=O)OC  ΔTm (Histone-lysine N-methyltransferase 2A (KMT2A, Homo sapiens, UniProt Q03164); thermal stability, DSF; 25 µM): 0.04 °C
Nc1ncc(-c2nc(N3CCOCC3)nc(N3CCOCC3)n2)c(C(F)F)n1  remaining binding (Calcium/calmodulin-dependent protein kinase type IV (CAMK4, Homo sapiens, UniProt Q16566); binding, competition with immobilised ligand; 10 µM): 66%
C#Cc1n[nH]c2c(-c3cn(C(C)c4ccccn4)c(=O)[nH]c3=O)cc(F)cc12 (centres unmarked)  inhibition (AP2-associated protein kinase 1 (AAK1, Homo sapiens, UniProt Q2M2I8); enzyme activity, inhibitor; 1 µM): 4.8%
COc1cc(C(=O)NC(N)=Nc2ccc(C)c(NC(=O)c3ccc(-c4ccccc4)cc3)c2)cc(OC)c1OC  Emax (SMO; GTPγS binding, agonist, radiometric; cell membranes): -88.6%
COc1ncccc1-c1cnn2ccc(N3CCN(C(=O)OC(C)C)CC3)nc12  remaining binding (MAPK15; binding, competition with immobilised ligand; 1 µM): 78%
CC1=C2C[C@H]3[C@@H](CC=C4C[C@@H](O)CC[C@@]43C)[C@@H]2CC[C@]12O[C@@H]1C[C@H](C)CN[C@H]1[C@H]2C  Emax (Protein smoothened (SMO, Homo sapiens, UniProt Q99835, D473H); GTPγS binding, agonist, radiometric; cell membranes): -107%
CC(=O)N[C@@H](CC(=O)O)C(=O)N[C@@H](CC(N)=O)C(=O)N[C@@H](CC(C)C)C(=O)N[C@H](C=O)CC(=O)O  inhibition (Caspase-3 (CASP3, Homo sapiens, UniProt P42574); enzyme activity, inhibitor; 1 nM): 10%
Cc1cnc(-c2cc(N3CCN(C(=O)CCS(C)(=O)=O)CC3)ncc2Cl)c(C)c1  Emax (SMO; GTPγS binding, agonist, radiometric; cell membranes): -60.4%
Cc1ncc(C)n2nc(/C=C/c3nc(N4CCCC4)cc(N4CCOCC4)n3)nc12  inhibition (Angiotensin-converting enzyme (ACE, Homo sapiens, UniProt P12821); enzyme activity, inhibitor; 10 µM): -13%
